Assay results from ChEMBL document CHEMBL1152865, “Synthesis and antimycobacterial activities of novel 6-nitroquinolone-3-carboxylic acids” (Eur J Med Chem, 2009).
≈ marks a conversion by molar mass, not a printed value.

Tests used:
[1] = Inhibition of Mycobacterium smegmatis DNA gyrase assessed as inhibition of relaxed circular pUC18 supercoiling activity by agarose gel electrophoresis; set-up: species or system Mycolicibacterium smegmatis
In short: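 Gyrase purified from M. smegmatis, pre-incubated with compound in DMSO. Then 400 ng relaxed pUC18 added in 35 mM Tris-HCl pH 7.5, 5 mM MgCl2, 25 mM potassium glutamate, 2 mM spermidine, 2 mM ATP, BSA, yeast tRNA and 5% glycerol. Incubated 30 min at 37 °C; read-out by agarose gel electrophoresis. Ciprofloxacin and 5% DMSO reactions run as controls.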

[2] = test system: Mycobacterium tuberculosis; assay: Antibacterial activity against Mycobacterium tuberculosis H37Rv by agar dilution method; type: functional
In short: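 Agar dilution in Middlebrook 7H11 agar supplemented with OADC, following an approach similar to NCCLS guidance. MIC determined in duplicate.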

[3] = test system: Mycolicibacterium smegmatis; assay: Antibacterial activity against Mycobacterium smegmatis ATCC 14468 by agar dilution method; type: functional
In short: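 Agar dilution on Middlebrook 7H11 agar with OADC supplement, following an NCCLS-type procedure; MIC read in duplicate.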

[4] = Cytotoxicity against african green monkey Vero cells after 72 hrs by MTT assay; type: cell-based; details: chlorocebus sabaeus
In short: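 Cells exposed to compound for 72 h; viability from cellular MTT conversion to formazan; CC50 derived.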

CC(C)(C)n1cc(C(=O)O)c(=O)c2cc([N+](=O)[O-])c(N3CCN(C(c4ccccc4)c4ccc(Cl)cc4)CC3)cc21 (stereo not drawn)
IC50 [1]: 30 µg/mL (≈ 52.2 µM) | MIC [2]: 5.44 µM (≈ 3.13 µg/mL) | MIC [3]: 10.9 µM (≈ 6.25 µg/mL)

CC(C)(C)NC(=O)C1c2ccccc2CCN1c1cc2c(cc1[N+](=O)[O-])c(=O)c(C(=O)O)cn2-c1ccc(F)cc1 (stereo not drawn)
MIC [2]: 5.6 µM (≈ 3.13 µg/mL) | MIC [3]: 22.4 µM (≈ 12.5 µg/mL)

Cc1onc(-c2c(F)cccc2F)c1C(=O)N1CCN(c2cc3c(cc2[N+](=O)[O-])c(=O)c(C(=O)O)cn3C2CC2)CC1
MIC [2]: 2.69 µM (≈ 1.56 µg/mL) | MIC [3]: 10.8 µM (≈ 6.25 µg/mL)

Cc1onc(-c2c(F)cccc2F)c1C(=O)N1CCN(c2cc3c(cc2[N+](=O)[O-])c(=O)c(C(=O)O)cn3C(C)(C)C)CC1
CC50 at 72 h [4]: 105 µM | IC50 [1]: 30 µg/mL (≈ 50.4 µM) | MIC [2]: 2.62 µM (≈ 1.56 µg/mL) | MIC [3]: 10.5 µM (≈ 6.25 µg/mL)

O=C(O)c1cn(-c2ccc(F)cc2)c2cc(N3CCN(C(c4ccccc4)c4ccc(Cl)cc4)CC3)c([N+](=O)[O-])cc2c1=O (stereo not drawn)
MIC [2]: 10.2 µM (≈ 6.25 µg/mL) | MIC [3]: 40.8 µM (≈ 25 µg/mL)

Cc1onc(-c2c(F)cccc2F)c1C(=O)N1CCN(c2cc3c(cc2[N+](=O)[O-])c(=O)c(C(=O)O)cn3-c2ccc(F)cc2)CC1
MIC [2]: 4.94 µM (≈ 3.13 µg/mL) | MIC [3]: 19.7 µM (≈ 12.5 µg/mL)

O=C(O)c1cn(-c2ccc(F)cc2)c2cc(N3CCN(C(=O)C4COc5ccccc5O4)CC3)c([N+](=O)[O-])cc2c1=O (stereo not drawn)
CC50 at 72 h [4]: 54.4 µM | IC50 [1]: 30 µg/mL (≈ 52.2 µM) | MIC [2]: 2.72 µM (≈ 1.56 µg/mL) | MIC [3]: 10.9 µM (≈ 6.25 µg/mL)

O=C(O)c1cn(-c2ccc(F)cc2)c2cc(N3CCC(N4CCCCC4)CC3)c([N+](=O)[O-])cc2c1=O
MIC [2]: 6.33 µM (≈ 3.13 µg/mL) | MIC [3]: 25.3 µM (≈ 12.5 µg/mL)

CN1CCN(c2cc3c(cc2[N+](=O)[O-])c(=O)c(C(=O)O)cn3-c2ccc(F)cc2)CC1c1ccccc1 (stereo not drawn)
MIC [2]: 6.23 µM (≈ 3.13 µg/mL) | MIC [3]: 24.9 µM (≈ 12.5 µg/mL)

O=C(O)c1cn(-c2ccc(F)cc2)c2cc(N3CCSCC3)c([N+](=O)[O-])cc2c1=O
MIC [2]: 14.6 µM (≈ 6.25 µg/mL) | MIC [3]: 29.1 µM (≈ 12.5 µg/mL)

CC(C)(C)n1cc(C(=O)O)c(=O)c2cc([N+](=O)[O-])c(N3CCSCC3)cc21
MIC [2]: 7.99 µM (≈ 3.13 µg/mL) | MIC [3]: 31.9 µM (≈ 12.5 µg/mL)

O=C(O)c1cn2c(n1)CN(c1cc3c(cc1[N+](=O)[O-])c(=O)c(C(=O)O)cn3C1CC1)CC2
CC50 at 72 h [4]: 142 µM | MIC [2]: 1.78 µM (≈ 0.782 µg/mL) | MIC [3]: 7.12 µM (≈ 3.13 µg/mL)

CC(C)(C)n1cc(C(=O)O)c(=O)c2cc([N+](=O)[O-])c(N3CCn4cc(C(=O)O)nc4C3)cc21
MIC [2]: 6.87 µM (≈ 3.13 µg/mL) | MIC [3]: 54.9 µM (≈ 25 µg/mL)

CC(C)(C)NC(=O)C1c2ccccc2CCN1c1cc2c(cc1[N+](=O)[O-])c(=O)c(C(=O)O)cn2C(C)(C)C (stereo not drawn)
MIC [2]: 12 µM (≈ 6.25 µg/mL) | MIC [3]: 24 µM (≈ 12.5 µg/mL)

CC1CN(c2cc3c(cc2[N+](=O)[O-])c(=O)c(C(=O)O)cn3C2CC2)CC(C)O1 (stereo not drawn)
MIC [2]: 2.01 µM (≈ 0.779 µg/mL) | MIC [3]: 8.08 µM (≈ 3.13 µg/mL)

O=C(O)c1cn(-c2ccc(F)cc2)c2cc(N3CCN(Cc4ccc5c(c4)OCO5)CC3)c([N+](=O)[O-])cc2c1=O
MIC [2]: 2.85 µM (≈ 1.56 µg/mL) | MIC [3]: 22.9 µM (≈ 12.5 µg/mL)

O=C(O)c1cn(C2CC2)c2cc(N3CCN(C(c4ccccc4)c4ccc(Cl)cc4)CC3)c([N+](=O)[O-])cc2c1=O (stereo not drawn)
MIC [2]: 5.59 µM (≈ 3.12 µg/mL) | MIC [3]: 5.59 µM (≈ 3.12 µg/mL)

O=C(O)c1cn(C2CC2)c2cc(N3CCN(C(=O)c4ccco4)CC3)c([N+](=O)[O-])cc2c1=O
CC50 at 72 h [4]: 111 µM | IC50 [1]: 30 µg/mL (≈ 66.3 µM) | MIC [2]: 0.69 µM (≈ 0.312 µg/mL) | MIC [3]: 1.39 µM (≈ 0.629 µg/mL)

O=C(O)c1cn(-c2ccc(F)cc2)c2cc(N3CCN(C(=O)c4ccco4)CC3)c([N+](=O)[O-])cc2c1=O
MIC [2]: 6.18 µM (≈ 3.13 µg/mL) | MIC [3]: 24.7 µM (≈ 12.5 µg/mL)

CC1CN(c2cc3c(cc2[N+](=O)[O-])c(=O)c(C(=O)O)cn3-c2ccc(F)cc2)CC(C)O1 (stereo not drawn)
CC50 at 72 h [4]: 70.8 µM | IC50 [1]: 20 µg/mL (≈ 45.3 µM) | MIC [2]: 3.53 µM (≈ 1.56 µg/mL) | MIC [3]: 14.2 µM (≈ 6.25 µg/mL)

CC(C)(C)n1cc(C(=O)O)c(=O)c2cc([N+](=O)[O-])c(N3CCC(N4CCCCC4)CC3)cc21
MIC [2]: 6.86 µM (≈ 3.13 µg/mL) | MIC [3]: 27.4 µM (≈ 12.5 µg/mL)

O=C(O)c1cn(C2CC2)c2cc(N3CCC(O)(c4ccc(Cl)cc4)CC3)c([N+](=O)[O-])cc2c1=O
CC50 at 72 h [4]: 129 µM | IC50 [1]: 5 µg/mL (≈ 10.3 µM) | MIC [2]: 0.81 µM (≈ 0.392 µg/mL) | MIC [3]: 3.22 µM (≈ 1.56 µg/mL)

CC1CN(c2cc3c(cc2[N+](=O)[O-])c(=O)c(C(=O)O)cn3C(C)(C)C)CC(C)O1 (stereo not drawn)
MIC [2]: 7.76 µM (≈ 3.13 µg/mL) | MIC [3]: 31 µM (≈ 12.5 µg/mL)
